Series [1] is described as follows: Genotoxicity in Salmonella typhimurium TA100 in presence of rat S9 fraction by mini-Ames test. The following applies: salmonella enterica subsp. enterica serovar typhimurium. It counts as toxicity, subcellular.
Series [2] in a line: Genotoxicity in Salmonella typhimurium TA1537 in presence of rat S9 fraction by mini-Ames test. It counts as toxicity, subcellular. The following applies: salmonella enterica subsp. enterica serovar typhimurium.
Series [3] can be described thus: Half life of the compound in Britton-Robinson buffer at pH 4 to 10 at 0.05 mg/ml. It counts as physicochemical.
The nature of series [4]: Solubility of the compound in Britton-Robinson buffer at pH 4 measured after 24 hrs. It counts as physicochemical. In a few lines:
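Solubility was measured in Britton-Robinson buffers spanning pH 2 to pH 8. Readings were taken after 12 h and 24 h and reported in mg/mL.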

A short description of series [5]: Genotoxicity in Salmonella typhimurium TA1535 in presence of rat S9 fraction by mini-Ames test. It counts as toxicity, subcellular. The conditions noted are these: salmonella enterica subsp. enterica serovar typhimurium. (In general: The Ames test detects mutagens through reverse mutation in bacteria.)
Another series addresses Kallikrein-7 (Homo sapiens, UniProt P49862). Briefly: Inhibition of recombinant human C-terminal 10-His-tagged KLK7 (Glu23 to His252 residues) expressed in mouse NS0 cells using 5-FAM-E-A-L-Y-L-V-S-G-C(5-TAMRA) as substrate incubated for 40 mins by FLINT assay.
In the next series the target is Coagulation factor X (Homo sapiens, UniProt P00742). The series is described as follows: Inhibition of recombinant human C-terminal 10-His-tagged factor Xa (L24 to K488 residues) expressed in baculovirus infected Sf21 insect cells using Mca-RPKPVE-Nval-WRK(Dnp)-NH2 as substrate incubated for 40 mins by FLINT assay.
Series [6] can be described thus: Genotoxicity in Salmonella typhimurium TA100 in absence of rat S9 fraction by mini-Ames test. It counts as toxicity. The following applies: salmonella enterica subsp. enterica serovar typhimurium.
Another series deals with T1, Neutrophil elastase (Homo sapiens, UniProt P08246).
T1 sequence (P08246 whole entry): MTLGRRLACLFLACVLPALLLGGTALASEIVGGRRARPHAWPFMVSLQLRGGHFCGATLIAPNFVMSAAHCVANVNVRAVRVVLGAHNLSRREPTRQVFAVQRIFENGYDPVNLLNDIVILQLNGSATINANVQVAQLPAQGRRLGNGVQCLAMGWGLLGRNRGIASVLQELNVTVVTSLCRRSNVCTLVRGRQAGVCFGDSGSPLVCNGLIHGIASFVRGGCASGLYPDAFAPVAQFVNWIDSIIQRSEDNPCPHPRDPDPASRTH
Briefly: Inhibition of human neutrophil elastase using MeOSuc-AAPV-AMC as substrate incubated for 40 mins by FLINT assay.

The target in a further series is T2, Kallikrein-5 (Homo sapiens, UniProt Q9Y337).
T2 sequence (Q9Y337 whole entry): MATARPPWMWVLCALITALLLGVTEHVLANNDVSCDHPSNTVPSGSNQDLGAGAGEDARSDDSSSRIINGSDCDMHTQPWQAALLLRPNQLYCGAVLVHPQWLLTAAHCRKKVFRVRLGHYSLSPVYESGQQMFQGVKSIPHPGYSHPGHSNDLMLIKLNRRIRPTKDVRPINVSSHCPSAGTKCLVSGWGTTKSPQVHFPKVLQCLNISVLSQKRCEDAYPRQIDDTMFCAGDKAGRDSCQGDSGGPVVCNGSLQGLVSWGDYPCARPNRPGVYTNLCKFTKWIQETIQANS
Briefly: Inhibition of human recombinant 6His-Q-FLAG-tagged KLK5 expressed in baculovirus infected Sf9 insect cells using (Tos-Gly-Pro-Arg)2[R110].2TFA as substrate measured at 30 secs interval for 5 mins by FLINT assay. In a few lines:
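Standard KLK5 assay format. Its theoretical tight-binding limit corresponds to pIC50 8.4.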

A short description of series [7]: Genotoxicity in Salmonella typhimurium TA1537 in absence of rat S9 fraction by mini-Ames test. It counts as toxicity. The conditions noted are these: salmonella enterica subsp. enterica serovar typhimurium.
Series [8] in a line: Genotoxicity in Salmonella typhimurium TA98 in presence of rat S9 fraction by mini-Ames test. It counts as toxicity, subcellular. The following applies: salmonella enterica subsp. enterica serovar typhimurium.

For orientation: half-life means how long it takes for the measured level to halve. A higher half-life goes with slow decline. A word on the solubility: it is how much of the substance goes into solution per volume. High values mean a readily soluble substance, low ones a poorly soluble substance. What is called IC50 is the concentration at which inhibition is half-maximal.

Regarding `Cl.N=C(N)c1ccc([C@H]2Cc3ccc(C(F)(F)F)cc3B(O)O2)cc1OCc1cccnc1`, the Activity entry in series [1], in [2], in series [5], in series [6], in series [7] and in series [8] was “Non-Toxic” throughout. Besides, in series [3], the half-life at 0.05 mg/ml is over 41.7 days. This compound showed a solubility at 24 h in [4] of over 9000 µg/mL. For the same compound, the IC50 was 79400 nM on Kallikrein-7, 398 nM on Coagulation factor X, over 100000 nM at Neutrophil elastase and 5.01 nM at Kallikrein-5.
